What was measured:
Type in all cases: functional
[1] = organism: Rattus norvegicus; assay: In vitro inhibitory concentration that relaxed KCL induced contraction in rat detrusor strip by 50%
[2] = tested on: Rattus norvegicus; assay: Compound was evaluated in vivo for the effective dose that cause a 50% reduction in frequency of spontaneous bladder contraction in the rat hypertrophied model after oral administration
In short: (§1)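 Female Sprague-Dawley rats (190-210 g) given partial proximal urethral ligation (4-0 silk over 1 mm rod) under isoflurane; bladder catheter, cystometry in metabolic cages after overnight saline perfusion (2 mL/h), saline infusion 20 mL/h. Oral dosing in PEG-200 2 h after first cystometry, repeat ~1 h post-dose; % change in contraction frequency from pre-drug; ED50 from dose-response.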

[3] = tested on: Rattus norvegicus; assay: The percent change in the frequency of spontaneous bladder contractions after oral administration of a dose of 3 mg/kg in rat hypertrophic bladder model; in short: as §1
[4] = tested on: Rattus norvegicus; assay: The percent change in BP was determined after oral administration of a dose of 10 mg/kg in rat hypertrophied model
[5] = Selectivity ratio of MAP ED20/bladder ED50
In short: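 Ratio of oral MAP ED20 in normotensive rats to oral ED50 for 50% fall in spontaneous bladder contraction frequency in rat hypertrophied unstable-bladder model.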

[6] = tested on: Rattus norvegicus; assay: Compound was evaluated in vivo for the effective dose that cause a 20% drop in MAP normotensive rat after oral administration

Compound	IC50 [1]	also measured
CCC(C)(C)/N=c1\c(O)c(O)\c1=N/Cc1ccc(C#N)cc1Cl	0.13 µM	–
Cc1cc(Br)cc(C)c1C/N=c1\c(O)c(O)\c1=N/C(C)(C)C	0.29 µM	–
Cc1cc(Cl)cc(Cl)c1C/N=c1\c(O)c(O)\c1=N/C(C)(C)C	0.22 µM	–
CC(C)(C)/N=c1\c(O)c(O)\c1=N/Cc1c(Cl)cccc1Cl	1.1 µM	–
CCc1cc(C#N)ccc1C/N=c1\c(O)c(O)\c1=N/[C@H](C)C(C)(C)C	2 µM	–
CC(/N=c1\c(O)c(O)\c1=N/Cc1ccc(Cl)cc1Cl)C(C)(C)C (stereo not drawn)	0.34 µM	–
CC(C)(C)/N=c1\c(O)c(O)\c1=N/Cc1ccc(C#N)cc1Cl	0.14 µM	ED50 [2]: 3 mg/kg
CCc1cc(C#N)ccc1C/N=c1\c(O)c(O)\c1=N/C(C)(C)C	0.24 µM	–
CCC(C)(C)/N=c1\c(O)c(O)\c1=N/Cc1c(C)cc(Br)cc1C	1.2 µM	–
CCC(C)(C)/N=c1\c(O)c(O)\c1=N/Cc1ccc(F)c(F)c1	1.6 µM	–
CCC(C)(C)/N=c1\c(O)c(O)\c1=N/Cc1ccc(SC)cc1	5.6 µM	–
CC(C)(C)/N=c1\c(O)c(O)\c1=N/Cc1cc(F)ccc1F	3.9 µM	–
CCC(C)(C)/N=c1\c(O)c(O)\c1=N/Cc1c(C)cc(C)cc1Cl	0.2 µM	–
CCC(C)(C)/N=c1\c(O)c(O)\c1=N/Cc1ccc(F)cc1F	0.22 µM	–
CCC(C)(C)/N=c1\c(O)c(O)\c1=N/Cc1ccc(F)cc1Cl	1.5 µM	–
Cc1cc(C#N)cc(Cl)c1C/N=c1\c(O)c(O)\c1=N/C(C)C(C)(C)C (stereo not drawn)	1.9 µM	–
N#Cc1ccc(CNc2c(NCc3ccc(C#N)cc3)c(=O)c2=O)cc1	> 30 µM	–
CCC(C)(C)/N=c1\c(O)c(O)\c1=N/Cc1cc(F)cc(F)c1	0.75 µM	–
CCc1cc(C/N=c2\c(O)c(O)\c2=N/C(C)(C)C)ccc1C#N	6.1 µM	–
CC(C)(C)/N=c1\c(O)c(O)\c1=N/Cc1ccccc1	3.4 µM	–
CCCC/N=c1\c(O)c(O)\c1=N/Cc1ccc(C#N)cc1	> 30 µM	–
CC(/N=c1\c(O)c(O)\c1=N/CCc1ccc(C#N)cc1)C(C)(C)C (stereo not drawn)	> 30 µM	–
CCC/N=c1\c(O)c(O)\c1=N/Cc1ccc(C#N)cc1	21.9 µM	–
CCc1cc(C#N)ccc1C/N=c1\c(O)c(O)\c1=N/C(C)(C)CC	0.11 µM	–
CC(C)(C)/N=c1\c(O)c(O)\c1=N/Cc1ccccc1F	2.1 µM	–
CC(C)(C)/N=c1\c(O)c(O)\c1=N/Cc1ccc(Cl)cc1	1.7 µM	–

Compound	IC50 [1]	also measured
CCC(C)(C)/N=c1\c(O)c(O)\c1=N/Cc1c(Cl)cccc1Cl	0.28 µM	–
CCC(C)(C)/N=c1\c(O)c(O)\c1=N/Cc1c(C)cccc1Cl	4.4 µM	–
CC(C)(C)/N=c1\c(O)c(O)\c1=N/CCc1ccc(C#N)cc1	> 30 µM	–
CC(C)C/N=c1\c(O)c(O)\c1=N/Cc1ccc(C#N)cc1	10.2 µM	–
CCCC(=O)N(Cc1ccc(C#N)cc1)c1c(NC(C)C(C)(C)C)c(=O)c1=O (stereo not drawn)	12.2 µM	ED50 [2]: 8 mg/kg
CCC(C)(C)/N=c1\c(O)c(O)\c1=N/Cc1ccc(C)cc1C	0.53 µM	–
CCC(C)(C)/N=c1\c(O)c(O)\c1=N/Cc1cc(C)cc(C)c1	> 30 µM	–
CC(C)(C)/N=c1\c(O)c(O)\c1=N/Cc1c(F)cccc1F	7.5 µM	–
N#Cc1ccc(CNc2c(NC3CCCC3)c(=O)c2=O)cc1	9.4 µM	–
CCC(C)(C)/N=c1\c(O)c(O)\c1=N/Cc1c(C)cccc1C	0.83 µM	–
CC(C)(C)/N=c1\c(O)c(O)\c1=N/Cc1ccncc1	3 µM	–
CC(C)(C)/N=c1\c(O)c(O)\c1=N/Cc1ccc(F)cc1Cl	1.4 µM	–
CC(C)(C)/N=c1\c(O)c(O)\c1=N/Cc1cccnc1	2.6 µM	–
CC(C)(C)/N=c1\c(O)c(O)\c1=N/Cc1ccc(F)cc1	1.5 µM	–
CC(C)(C)/N=c1\c(O)c(O)\c1=N/Cc1ccccn1	11.5 µM	–
CCC(C)(C)/N=c1\c(O)c(O)\c1=N/Cc1ccc(Cl)cc1Cl	0.21 µM	–
C[C@@H](/N=c1\c(O)c(O)\c1=N/Cc1ccc(C#N)cc1)C(C)(C)C	0.27 µM	Change [3]: -69%; Change [4]: 7%
CCc1cc(C#N)ccc1Nc1c(N[C@H](C)C(C)(C)C)c(=O)c1=O	–	Ratio [5]: 17.7; ED50 [2]: 0.13 mg/kg; ED20 [6]: 2.3 mg/kg
CCC(C)(C)Nc1c(NCc2c(C)cc(Cl)cc2Cl)c(=O)c1=O	0.1 µM	Change [3]: -82%; Ratio [5]: 166; Change [4]: -7%; ED50 [2]: 0.6 mg/kg; ED20 [6]: 100 mg/kg
CC[C@@H](C)/N=c1\c(O)c(O)\c1=N/Cc1ccc(C#N)cc1	4 µM	–
CC[C@H](C)/N=c1\c(O)c(O)\c1=N/Cc1ccc(C#N)cc1	2.2 µM	–
Cc1cc(Cl)cc(Cl)c1C/N=c1\c(O)c(O)\c1=N/C(C)C(C)(C)C (stereo not drawn)	9.8 µM	–
N#Cc1ccc(CNc2c(N)c(=O)c2=O)cc1	> 30 µM	–
CC(C)(CO)/N=c1\c(O)c(O)\c1=N/Cc1ccc(C#N)cc1	21.3 µM	–
CC(/N=c1\c(O)c(O)\c1=N/Cc1ccc(C#N)cc1Cl)C(C)(C)C (stereo not drawn)	0.18 µM	–
CCC(C)(C)/N=c1\c(O)c(O)\c1=N/Cc1ccc(C#N)cc1	1.1 µM	–

Compound	IC50 [1]	also measured
CC(C)(C)/N=c1\c(O)c(O)\c1=N/Cc1ccc(Cl)cc1Cl	1.3 µM	–
CCC(C)(C)/N=c1\c(O)c(O)\c1=N/Cc1c(C)cc(C#N)cc1Cl	0.16 µM	–
CC(C)(C)/N=c1\c(O)c(O)\c1=N/Cc1ccc(C#N)cc1	0.27 µM	Change [3]: -52%; ED50 [2]: 3 mg/kg
CCC(C)(C)/N=c1\c(O)c(O)\c1=N/Cc1ccc(C)c(C)c1	> 30 µM	–
CCC(CC)/N=c1\c(O)c(O)\c1=N/Cc1ccc(C#N)cc1	1.3 µM	–
CCC(C)(C)/N=c1\c(O)c(O)\c1=N/Cc1ccc(F)cc1	0.36 µM	–
CCC(C)(C)/N=c1\c(O)c(O)\c1=N/Cc1ccc(F)c(Cl)c1	0.87 µM	–
CC(C)(C)/N=c1\c(O)c(O)\c1=N/Cc1ccc(F)cc1F	2.1 µM	–
CC(/N=c1\c(O)c(O)\c1=N/[C@H](C)C(C)(C)C)c1ccc(C#N)cc1 (stereo partly drawn)	6.5 µM	–
CC(/N=c1/c(NC(=O)c2ccc(C#N)cc2)c(O)c1=O)C(C)(C)C (stereo not drawn)	11.5 µM	–
CN(C)c1c(NCc2ccc(C#N)cc2)c(=O)c1=O	> 30 µM	–
CC(C)(C)/N=c1\c(O)c(O)\c1=N/Cc1ccc(C#N)c(Cl)c1	1.1 µM	–
CCc1cc(Br)ccc1C/N=c1\c(O)c(O)\c1=N/C(C)(C)C	0.27 µM	–
N#Cc1ccc(CNc2c(NCC(F)(F)C(F)(F)F)c(=O)c2=O)cc1	14.4 µM	–
CN(c1c(NCc2ccc(C#N)cc2)c(=O)c1=O)C(C)(C)C	18.3 µM	–
CCCC(=O)N(Cc1c(C)cc(Cl)cc1Cl)c1c(NC(C)(C)CC)c(=O)c1=O	–	ED50 [2]: 3.9 mg/kg
COc1ccc(C/N=c2\c(O)c(O)\c2=N/C(C)(C)C)cc1	4.8 µM	–
CCC(C)(C)/N=c1\c(O)c(O)\c1=N/Cc1c(C)cc(C)cc1C	0.31 µM	–
CC(C)/N=c1\c(O)c(O)\c1=N/Cc1ccc(C#N)cc1	14 µM	–
CCC(C)(C)/N=c1\c(O)c(O)\c1=N/Cc1ccc(C#N)c(Cl)c1	0.26 µM	–
C/N=c1\c(O)c(O)\c1=N/Cc1ccc(C#N)cc1	> 30 µM	–
CC(C)(C)/N=c1\c(O)c(O)\c1=N/Cc1cccc(F)c1	2.4 µM	–
Cc1ccc(C/N=c2\c(O)c(O)\c2=N/C(C)(C)C)c(C)c1	0.63 µM	–
CC1(C)Oc2ccc(OC(F)(F)F)cc2[C@@H](N2Cc3ccccc3C2=O)[C@@H]1O [CELIKALIM]	–	Ratio [5]: 0.7; ED50 [2]: 0.3 mg/kg; ED20 [6]: 0.2 mg/kg
C[C@](O)(C(=O)Nc1ccc(C(=O)c2ccccc2)cc1)C(F)(F)F [ZD-6169]	–	Ratio [5]: 2.9; ED50 [2]: 2.4 mg/kg

— ChEMBL document CHEMBL1132985, “Design and SAR of novel potassium channel openers targeted for urge urinary incontinence. 2. Selective and potent benzylamino cyclobutenediones” (J Med Chem, 2000)
